Here are results for 28 compounds from ChEMBL document CHEMBL1143630, “Successful in silico discovery of novel nonsteroidal ligands for human sex hormone binding globulin” (J Med Chem, 2005).

Assay [1] has as its target T1, Sex hormone-binding globulin (Homo sapiens) (UniProt P04278).
T1 sequence (whole entry): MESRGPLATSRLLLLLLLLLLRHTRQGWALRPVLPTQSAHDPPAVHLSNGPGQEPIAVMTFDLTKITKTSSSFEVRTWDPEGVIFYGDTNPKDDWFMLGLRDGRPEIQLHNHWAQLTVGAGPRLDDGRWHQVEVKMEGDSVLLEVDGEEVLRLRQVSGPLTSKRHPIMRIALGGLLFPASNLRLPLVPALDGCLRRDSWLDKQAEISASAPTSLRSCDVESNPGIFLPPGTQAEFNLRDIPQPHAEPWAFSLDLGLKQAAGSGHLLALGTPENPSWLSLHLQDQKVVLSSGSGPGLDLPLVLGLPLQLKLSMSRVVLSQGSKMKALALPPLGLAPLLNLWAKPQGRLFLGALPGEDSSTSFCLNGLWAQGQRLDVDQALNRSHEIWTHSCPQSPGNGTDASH
The assay is described as follows: In vitro inhibition of [3H]DHT binding to human sex hormone-binding globulin (SHBG). Also noted: concentration or dose not given beside the values. In outline: (§1)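 Human pregnancy serum diluted 1:200 (about 1 nM SHBG), stripped of endogenous steroid with dextran-coated charcoal, mixed with [3H]DHT at 10 nM. Triplicate test compound added, incubated overnight at room temperature. Dextran-coated charcoal slurry then added for 10 min at 0°C and centrifuged to separate bound from free label. Bound label counted by scintillation and expressed relative to the no-competitor control.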

Assay [2] has as its target T2, Sex hormone-binding globulin (Homo sapiens, UniProt P04278).
T2 sequence (P04278 whole entry): T1 sequence (whole entry)
The assay is described as follows: Inhibitory concentration against [3H]-DHT binding to human sex hormone-binding globulin (SHBG). In outline:
as §1

In assay [3] the target is T1, Sex hormone-binding globulin (Homo sapiens). The experiment in a line: Relative binding affinity for human sex hormone-binding globulin (SHBG) compared to testosterone. A digest of the protocol: as §1
For assay [4] the target is unchanged. The assay is described as follows: Association […] constant for human sex hormone-binding globulin (SHBG).
Assay [5] has the same target. The assay is described as follows: Relative binding affinity towards human sex hormone-binding globulin (SHBG) compared to estradiol. A digest of the protocol:
as §1

Consider `C[C@H]1CC[C@H]2[C@@](C)(CO)[C@H](O)CC[C@]2(C)[C@@]12CC[C@@](C)(CO)O2`, for which the Reduction in assay [1] was determined as 6%.
The same measure, in the same setting: to `Cc1cc(O)c(C(=O)/C=C/c2ccc(O)c([N+](=O)[O-])c2)c(=O)o1` belongs 1%; to `COc1cc2c(cc1O)CCN(C[C@@H](O)CNCCO)[C@H]2C`, 12%; to `COC(=O)c1ccc(CC(=O)c2ccc(O)cc2O)o1`, 10%.
Regarding `COc1cc([C@H]2OC[C@]3(CO)[C@H](C)[C@H]2C(C)=C[C@@H]3C)ccc1O`, in assay [2], the IC50 (commonly the concentration that gives 50% inhibition) was found to be 22.4 µM. In assay [1], this compound gave a Reduction of 84%. Further, the relative binding affinity (RBA) in assay [3] was determined as 696; in assay [5], 2750. Moreover, in assay [4], the Ka came to 730000 M⁻¹.
`O=C1C=CC2=N[C@@]34CCCC[C@@H]3[C@@H](c3ccc(O)cc3)C=C(c3ccccc3)N4C2=C1` registered a Reduction in assay [1] of 0%.
In assay [2], `CC1=C[C@@H](C)[C@@]2(CO)CO[C@@H](c3ccc(O)cc3)[C@@H]1[C@H]2C` returned an IC50 of 124 µM. Further, the Reduction in assay [1] is 56%. The figures for the relative binding affinity (RBA) in assay [3] and in assay [5] were 125 and 493, respectively. Further, the Ka in assay [4] was determined as 130000 M⁻¹.
As to `C[C@H]1CC[C@@H]2[C@](C)(CO)[C@H](O)CC[C@@]2(C)[C@]12CC[C@@]1(CCOC1)O2`, in assay [1], the Reduction was 11%.
Same read-out and setting: with `CN1CCc2cc(O)c(O)cc2[C@H]1Cc1ccc(O)c(O)c1` the figure was 14%; with `CC1(C)CC2(CC(C)(C)c3cc(O)c(O)cc32)c2cc(O)c(O)cc21`, 48%; with `O=C(Cc1ccc2cccnc2c1)c1ccc(O)cc1O`, 0%.
Still for that read-out and setting: with `COC(=O)c1cc(CC(=O)c2ccc(O)cc2O)c(C)o1` the figure was 0%.
Compound `O=C(Cc1ccc(O)cc1)c1ccc(O)cc1O` yielded an IC50 in assay [2] of 13.6 µM. The Reduction in assay [1] came to 95%. Moreover, the relative binding affinity (RBA) in assay [3] was 1150; in assay [5] it was 4530. In assay [4], this compound returned a Ka of 1.2e+06 M⁻¹.
In the case of `C[C@H]1CC[C@@H]2[C@](C)(CO)[C@H](O)CC[C@@]2(C)[C@@]12C[C@@]1(COC(=O)C1)CO2`, the Reduction in assay [1] came to 9%.
`Cc1c(CCC(=O)O)c(=O)oc2c(C)c(O)ccc12`: the Reduction in assay [1] came out at 46%.
Still for that read-out and setting: to `O=C(/C=C/c1cccnc1)c1ccc(O)cc1` belongs 57%; to `C=C1CC[C@H]2[C@](C)(CO)[C@H](O)CC[C@@]2(C)[C@@H]1C/C=C1/C(=O)OC[C@H]1O`, 7%; to `O=C1C=CC2=C3c4cc(O)c(O)cc4C[C@@]3(O)COC2=C1O`, 6%.
As for `C[C@H]1CC[C@H]2[C@@](C)(CO)[C@@H](O)CC[C@]2(C)[C@@]12CC[C@](CO)(CC(=O)O)O2`, the Reduction in assay [1] was found to be 2%.
On the same count and under the same terms, with `CC[C@@H](O)c1ccc(OC[C@H](O)CN2CCCCC2)c(OC)c1` the figure was 5%.
With `Cc1c(CC(=O)N[C@@H](C)C(=O)O)c(=O)oc2cc(O)ccc12`, the Reduction in assay [1] was 0%.
The same measure, in the same setting: to `CC(=O)c1c(O)c(C)c(O)c2c1OC1=CC(=O)[C@H](C(C)=O)C(=O)[C@]12C` belongs 4%.
On the same count and under the same terms, to `CC[C@H](NC(=O)Cc1c(C)c2ccc(O)cc2oc1=O)C(=O)O` belongs 0%; to `COc1cc(/C=C/C(=O)c2c(O)cc(C)oc2=O)ccc1O`, 2%; to `C=C1CC[C@H]2[C@](C)(CO)[C@H](O)CC[C@@]2(C)[C@@H]1/C=C/C1=CCOC1=O`, 0%.
On the same count and under the same terms, with `O=C1C=CC2=C3c4ccc(O)cc4OC[C@]3(O)CC2=C1` the figure was 27%; with `CC(=O)Oc1ccc2c(C)c(C[C@H](C)O)c(=O)oc2c1`, 42%; with `C=C1CC[C@H]2[C@](C)(CO)[C@H](O)CC[C@@]2(C)[C@@H]1C/C=C1/C(=O)OC[C@@H]1O`, 0%.
